Experiment [1] in a line: inhibitors of TNFa-induced NFkB p65 translocation, primary screen, imaging, HUVEC, MLSMR starter and 10KST1 sets (AID 438;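 active means inhibition above 20% together with a positive visual image hit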;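 further: compound added about 3h40 before a 20 min TNFalpha stimulation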;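 on inhibition: signal is the nuclear over cytoplasmic p65 intensity ratio per well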). The settings on record: HUVEC TNFa-induced p65 nuclear translocation; cell count: measured here: nuclei count (cytotoxicity indicator), at 2.08 µM; inhibition: at 2 µM, stronger effect = higher value, 0% TNFa-plus-vehicle, 100% no-TNFa wells.
The nature of experiment [2]: endothelial E-selectin expression blockers – imaging, HUVEC, immunofluorescence, MLSMR starter and 10KST1 sets, primary screen (AID 487;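 active means visually confirmed hit in the image check and inhibition above 20%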;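 on inhibition: signal is fraction of cell area covered by stained E-selectin grains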;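 on nuclei count: 100% = median nuclei count of all wells on the same plate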). The settings on record: HUVEC TNFalpha-induced E-selectin immunofluorescence imaging, at 2 µM; inhibition: stronger effect = higher value; nuclei count: measured here: cell number, toxicity.
Experiment [3] in a line: Primary imaging screen for DUSP6 inhibitors that restore phospho-Erk in transfected HeLa cells, chemical complementation (AID 609;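 active means compounds giving at least 50% inhibition in the cell-based MKP-3 phosphatase rescue imaging test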;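 on inhibition: phospho-Erk level distribution per well compared with pooled transfected vehicle control wells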). The settings on record: HeLa MKP-3 transfected, phospho-Erk imaging KS statistic, at 10 µM, cells stimulated with TPA for 15 min.
The target of experiment [4] is Dual specificity protein phosphatase 6 (Homo sapiens) (UniProt Q16828). The description is as above. The settings on record: HeLa MKP-3 transfected, phospho-Erk imaging KS statistic; at 10 µM; stronger effect = higher value; cells stimulated with TPA for 15 min.
The target of experiment [5] is Voltage-gated potassium channel subunit beta-2 (Rattus norvegicus) (UniProt P62483). Put plainly: inhibitors of rat Kvbeta2 reductase activity – biochemical, NADPH fluorescence, primary screen (AID 622;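 active means fluorescence slope higher than the sample average by over 3 SD, cut at about -0.22 in these data, passing the limit was not always enough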;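 further: slope of raw intensity against log time taken from 70 to 1610 s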). The settings on record: recombinant KvBeta, 4-cyanobenzaldehyde reduction, at 10 µM, stronger effect = higher value.
Experiment [6] shares this target. Put plainly: enhancers of rat Kvbeta2 NADPH turnover – biochemical, NADPH fluorescence, primary screen (AID 623;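 active means NADPH fluorescence slope more negative than the mean of all samples by about 3 SD, 99.7% confidence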;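 further: fluorescence intensity change per second fitted from 20 to 320 s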). The settings on record: Recombinant KvBeta, NADPH fluorescence decrease slope, 10 min; at 10 µM; stronger effect = lower value.
The target in experiment [7] is Muscarinic acetylcholine receptor M4 (Homo sapiens) (UniProt P08173). Briefly: M4-linked GIRK flux change, two-sided – cell-based, HEK293 M4/GIRK, thallium flux, BTC-AM, M4 allosteric agonist project, primary screen (AID 625).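 Further: thallium influx through GIRK channels coupled to M4 in HEK293 cells with BTC-AM dye.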 The settings on record: at 10 µM, actives lie on both sides. In short, it runs like this:
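Material – HEK293 cells with M4 receptor and GIRK channels · Buffer or medium – pH 7.3 thallium assay buffer · Doses – one dose, 10 µM final · Timing – cells overnight at 37 °C, BTC-AM loading 1 h, reads 2 min total · Measured by – kinetic fluorescence with BTC-AM dye · Controls – carbachol and DMSO controls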

Experiment [8] in a line: inhibitors of larval lipid processing in zebrafish, primary screen, whole organism, PED6 fluorescence, gall bladder and intestine (AID 686;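 active means a full or partial loss of lipid-probe fluorescence in the fish gall bladder, intestine or both, judged by eye; inactive means no fluorescence loss, or compound toxic to the fish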;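 further: larvae 5 to 7 days old with five fish per well; signal comes from phospholipase A2 cleavage of quenched PED6 carried via bile; overnight exposure to compound and PED6 before scoring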). The settings on record: Zebrafish larvae PED6 lipid processing, fluorescence scoring; screened at 20 µM (by protocol). In short, it runs like this:
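system = live zebrafish larvae aged 5-7 days, whole organism | probe or stimulus = ingested quenched lipid PED6 at 100 nM | doses = 20 µM single dose | timing = overnight exposure | detection = fluorescence microscopy with visual scoring of gall bladder and intestine | read-out = visual per-well fluorescence inhibition score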

Experiment [9] is described as follows: loss of swimming-algae plug formation – whole organism, Chlamydomonas reinhardtii, WT vs cilia-less mutant, absorbance, 96-well, primary screen (AID 463189;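 active means inhibition at or above 50% relative to wild type and mutant plate controls; inactive means inhibition below 50%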;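 further: 0% = wild type cc124 cells in DMSO and 100% = ciliumless bld1 mutant cells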). The settings on record: Chlamydomonas reinhardtii gravitaxis, OD600 absorbance, 2 days; at 10 µM; stronger effect = higher value.
The mark [10] stands for this setting: measured here: cell density z-score.
Setting [11] is: measured here: nuclear c-Myc green intensity z-score.
The mark [12] stands for this setting: measured here: nuclear pErk red intensity z-score, stronger effect = higher value.

Each structure is given as a SMILES string. Active and inactive are the calls of the source.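 How the source made its calls, unless noted: active means fluorescence slope after compound addition differing from the mean of all tested samples at 99.7% confidence, mostly higher but some lower; inactive means the rest.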

A word on the inhibition: it is the drop in the measured response relative to a control, in per cent.

Sequence of Muscarinic acetylcholine receptor M4 (Homo sapiens) (P08173 whole entry, looked up): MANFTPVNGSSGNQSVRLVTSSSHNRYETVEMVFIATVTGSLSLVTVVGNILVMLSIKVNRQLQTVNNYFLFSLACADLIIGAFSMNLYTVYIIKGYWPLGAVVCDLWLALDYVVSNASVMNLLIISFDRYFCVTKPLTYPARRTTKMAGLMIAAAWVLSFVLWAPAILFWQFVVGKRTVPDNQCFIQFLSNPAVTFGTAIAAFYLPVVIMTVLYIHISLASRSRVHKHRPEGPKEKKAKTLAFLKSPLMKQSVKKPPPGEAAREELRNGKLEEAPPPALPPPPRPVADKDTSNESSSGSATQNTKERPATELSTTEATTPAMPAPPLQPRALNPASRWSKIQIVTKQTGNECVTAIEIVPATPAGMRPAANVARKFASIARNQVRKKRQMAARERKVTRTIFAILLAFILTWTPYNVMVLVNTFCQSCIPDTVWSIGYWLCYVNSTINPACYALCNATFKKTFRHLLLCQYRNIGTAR
Sequence of Dual specificity protein phosphatase 6 (Homo sapiens) (Q16828 whole entry, looked up): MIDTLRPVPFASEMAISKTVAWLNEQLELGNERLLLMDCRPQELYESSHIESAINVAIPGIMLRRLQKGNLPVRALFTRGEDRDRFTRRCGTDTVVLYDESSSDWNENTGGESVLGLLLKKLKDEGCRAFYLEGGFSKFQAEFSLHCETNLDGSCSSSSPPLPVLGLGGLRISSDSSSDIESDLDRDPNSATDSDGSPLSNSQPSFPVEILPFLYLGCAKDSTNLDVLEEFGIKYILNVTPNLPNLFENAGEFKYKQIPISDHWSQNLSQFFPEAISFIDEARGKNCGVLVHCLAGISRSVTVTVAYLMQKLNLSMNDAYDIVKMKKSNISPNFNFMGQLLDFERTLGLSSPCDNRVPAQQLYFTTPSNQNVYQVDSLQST
Sequence of Voltage-gated potassium channel subunit beta-2 (Rattus norvegicus) (P62483 whole entry, looked up): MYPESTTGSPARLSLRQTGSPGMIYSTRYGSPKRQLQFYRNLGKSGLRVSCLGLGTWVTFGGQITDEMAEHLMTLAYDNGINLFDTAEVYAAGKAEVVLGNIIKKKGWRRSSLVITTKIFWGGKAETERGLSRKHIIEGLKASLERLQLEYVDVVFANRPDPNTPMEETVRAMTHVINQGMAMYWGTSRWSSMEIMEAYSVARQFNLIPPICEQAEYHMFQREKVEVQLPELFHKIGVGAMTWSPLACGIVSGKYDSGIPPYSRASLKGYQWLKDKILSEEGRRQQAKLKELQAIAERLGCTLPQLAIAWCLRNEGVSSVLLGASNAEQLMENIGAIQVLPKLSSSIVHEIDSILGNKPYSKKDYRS

As to `O=C(O)C(O)c1ccco1` (stereo unspecified), the cell count in experiment [1] is 365. Besides, the inhibition was -6.1% (inactive) in [1], -95% (inactive) in experiment [2], -4.59% (inactive) in experiment [4] and -5.52% (inactive) in experiment [9]. In addition, the nuclei count in [2] is 150%. Moreover, the z-score in [3] (setting [10]) was 0.761; in experiment [3] (setting [11]) it was 0.00341; in experiment [3] (setting [12]), -0.65. Further, the fluorescence slope is -0.43 (inactive) in experiment [5] and 0.00449 (inactive) in [7]. For the same molecule, in experiment [6], the NADPH fluorescence slope was -9.9e-05 (inactive). Moreover, the outcome in experiment [8] was inactive.

Turning to `CC(C)(C)NC(=O)/C=N/O`, the cell count in experiment [1] turned out to be 637. For the same molecule, the inhibition in experiment [1] was -13.4% (inactive); in [2] it was -71.6% (inactive); in experiment [4] it was 1.63% (inactive); in experiment [9] it was 25.5% (inactive). The molecule also had a nuclei count in experiment [2] of 166%. Besides, the results for the z-score in [3] (setting [10]), in [3] (setting [11]) and in experiment [3] (setting [12]) were -0.0727, -0.26 and 0.222, respectively. For the same molecule, the fluorescence slope in experiment [5] is -0.466 (inactive); in experiment [7], 0.00655 (inactive). The NADPH fluorescence slope in experiment [6] is -3.8e-05 (inactive). Also, the outcome in [8] was inactive.

For the molecule `COCCNC(=O)C(C#N)c1nc2ccccc2nc1N1CCN(Cc2ccc3c(c2)OCO3)CC1` (stereo unspecified), the cell count in experiment [1] amounted to 737. Also, the inhibition was -8.1% (inactive) in experiment [1], 11.8% (inactive) in experiment [2], -2.09% (inactive) in experiment [4] and 4.28% (inactive) in experiment [9]. Further, the nuclei count in [2] amounted to 172%. In addition, the values for the z-score in experiment [3] (setting [10]), in experiment [3] (setting [11]) and in experiment [3] (setting [12]) were -1.49, 1.08 and 1.16, respectively. Moreover, the fluorescence slope is -0.474 (inactive) in experiment [5] and 0.00436 (inactive) in [7]. Besides, the NADPH fluorescence slope in [6] is -0.000128 (inactive). Further, the call in [8] was inactive.

On to `O=C(CSc1nc2ccccc2c(=O)n1CC1CCCCC1)N1CCOCC1`, for which, in experiment [1], the cell count amounted to 369. Also, the inhibition in experiment [1] was -5.3% (inactive); in experiment [2], -6.6% (inactive); in experiment [4], 7.42% (inactive); in [9], -8.49% (inactive). Further, the nuclei count in experiment [2] was found to be 136%. Also, the z-score in experiment [3] (setting [10]) was -0.271; in experiment [3] (setting [11]), -0.657; in experiment [3] (setting [12]), -0.609. In addition, the fluorescence slope in experiment [5] was -0.465 (inactive); in experiment [7] it was 0.00433 (inactive). Besides, the NADPH fluorescence slope in experiment [6] was -8.1e-05 (inactive). Also, the call in [8] was inactive.

For the molecule `COc1ccc(C2NC3=C(CCC3)C3(C#N)C(OC)(OC)N=C(N)C23C#N)cc1` (stereo unspecified), the cell count in experiment [1] is 535. The inhibition is -13.1% (inactive) in experiment [1], -35.8% (inactive) in experiment [2], 1.42% (inactive) in experiment [4] and 30.4% (inactive) in experiment [9]. In experiment [2], this molecule registered a nuclei count of 134%. Besides, the z-score in experiment [3] (setting [10]) was -0.336; in experiment [3] (setting [11]), 0.913; in experiment [3] (setting [12]) it was 0.179. Also, the fluorescence slope was -0.438 (inactive) in experiment [5] and 0.0052 (inactive) in [7]. The NADPH fluorescence slope in experiment [6] is -3.3e-05 (inactive). Moreover, the result in [8] was inactive.

With `Cc1cccn2c(=O)c3cc(C(=O)NCc4cccnc4)c(=N)n(C)c3nc12`, in [1], the cell count was determined as 734. For the same molecule, the inhibition was 7.8% (inactive) in [1], -3.9% (inactive) in experiment [2], 7.83% (inactive) in [4] and 2.07% (inactive) in experiment [9]. This molecule displayed a nuclei count in experiment [2] of 154%. The z-score is -0.252 in experiment [3] (setting [10]), 0.503 in experiment [3] (setting [11]) and 1.16 in experiment [3] (setting [12]). The fluorescence slope in experiment [5] is -0.403 (inactive); in experiment [7] it was 0.00535 (inactive). Moreover, the NADPH fluorescence slope in [6] was -4.4e-05 (inactive). Moreover, the outcome in experiment [8] was inactive.

Consider `O=c1[nH]c(CN(CCO)CCO)nc2c1C1(CCCCC1)Cc1ccccc1-2`, for which the cell count in [1] was found to be 692. For the same molecule, the inhibition in experiment [1] was -15.1% (inactive); in [2], -131% (inactive); in experiment [4], 9.91% (inactive); in experiment [9] it was 1.18% (inactive). The molecule also showed a nuclei count in experiment [2] of 181%. Moreover, the z-score in experiment [3] (setting [10]) came to 0.688; in [3] (setting [11]), 0.303; in experiment [3] (setting [12]), 0.475. Besides, the fluorescence slope in [5] was -0.47 (inactive); in experiment [7], 0.00503 (inactive). The NADPH fluorescence slope in experiment [6] was -5.1e-05 (inactive). Moreover, the result in experiment [8] was inactive.

(Values after PubChem BioAssay.)
